# Measurements published in paper PMC9924909 (Brain, 2022).
# Values joined by “and” are separate entries in the source; they are usually repeats but may differ in a detail not shown here. Identical values can stand only once. “Also recorded” adds a separate entry of the source.
# Assays:
# [1] = system: mouse models of neurological GD; conditions: cited from earlier work
# adults with GD3 [2] = experiment: Trail Making Test; type: in vivo, human
# Method in brief: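 Neurocognition measured with the Trail Making Test: Part A (timed visual search and psychomotor speed) and Part B (set-shifting, executive component). Trail B minus Trail A time was derived to remove graphomotor and visual-scanning variance. Baseline versus Week 52 under oral test compound 15 mg once daily plus maintenance IV enzyme replacement.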
# [3] = system: monosialodihexosylganglioside; experiment: Monosialodihexosylganglioside in CSF; type: in vivo, human; conditions: Weeks 4, 26 and 52; measurable at baseline in eight of 11 patients
# Method in brief: (§1)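 Exploratory CSF biomarkers quantified in CSF taken by lumbar puncture at baseline and Weeks 1, 4, 26 and 52. Adults with GD3 received oral test compound 15 mg once daily plus maintenance IV enzyme replacement for 52 weeks.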
# adults with GD3 [4] = experiment: Brain volumetric MRI, tensor-based morphometry; type: in vivo, human
# Method in brief: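 MRI of brain and brainstem (at least T1 and T2) at baseline, Week 26 and Week 52 on 1.5 or 3 T scanners, read centrally by a reviewer blinded to patient and time point. FreeSurfer parcellation. Tensor-based morphometry: symmetric log-demons registration of baseline/follow-up pairs with a cross-correlation metric. The Jacobian determinant integrated over each region gives the rate of volume change.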
# adults with GD3 [5] = experiment: Systemic manifestations of GD; type: in vivo, human
# Method in brief: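 Haemoglobin, platelet count, and liver and spleen volumes assessed per standard clinical practice over 1 year of daily oral test compound 15 mg plus maintenance IV enzyme replacement. Bone mineral density measured by DXA; bone marrow burden scored from lumbar spine and femur MRI. Lung function followed ATS standards: spirometry (FVC, FEV₁), total lung capacity and carbon monoxide diffusing capacity.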
# [6] = Venglustat CSF pharmacokinetics, LEAP trial; type: in vivo, human; conditions: for CSF venglustat concentration, mean (SD): 10 patients (Patient 9 excluded); for CSF venglustat concentration, Patient 9: single patient with low exposure
# Method in brief: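 CSF for drug levels collected pre-dose on Day 1 and 2–4 h post-dose at Weeks 4, 26 and 52 (reported as ~4 h), while on oral test compound 15 mg once daily. Concentrations summarised descriptively, with one patient excluded from summary statistics. Values below LLOQ entered as 0.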
# adults with GD3 [7] = experiment: Vineland Adaptive Behavior Scale II; type: in vivo, human; conditions: over 1 year of venglustat treatment
# [8] = Venglustat plasma pharmacokinetics, LEAP trial; type: in vivo, human; conditions: for plasma venglustat concentration, mean (SD): 10 patients (Patient 9 excluded); for plasma venglustat concentration, Patient 9: single patient with low exposure
# Method in brief: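 Plasma sampled on Day 1 pre-dose and at 1, 2, 4, 8 and 24 h. Further samples taken 2–4 h post-dose at Weeks 4, 26 and 52, and pre-dose at Weeks 12 and 39. Oral test compound 15 mg once daily. […] Values below LLOQ entered as 0.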
# glucosylceramide = experiment: Glucosylceramide concentration in plasma and CSF, LEAP trial; type: in vivo, human
# Method in brief: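 CSF collected by lumbar puncture at baseline and Weeks 1, 4, 26, 52; plasma at baseline and Weeks 1, 4, 12, 26, 39, 52. Dosing was oral test compound 15 mg once daily with maintenance IV enzyme replacement. LLOQ: glucosylceramide 0.1 μg/ml plasma, 2.0 ng/ml CSF; glucosylsphingosine 5.0 ng/ml plasma, 5 pg/ml CSF. Change from baseline summarised as median percentage with interquartile range and 95% CI.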
# plasma glucosylceramide = conditions: cited from earlier work
# adults with GD3 [9] = experiment: Horizontal and vertical saccadic eye movements; type: in vivo, human; conditions: after 1 year; horizontal or vertical velocity and amplitude
# Method in brief: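 Horizontal and vertical saccades recorded non-invasively and assessed by a central reader. Eye-position and target traces were filtered to give eye velocity. Saccades were detected by velocity criteria, and amplitude, duration and peak velocity were derived. Patients took oral test compound 15 mg once daily on top of maintenance IV enzyme replacement for 1 year.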
# ceramide = experiment: Ceramide in CSF; type: in vivo, human; conditions: baseline and throughout the study
# Method in brief: as §1
# [10] = system: glucosylceramide synthase; conditions: cited from earlier work
# adults with GD3 [11] = experiment: Ataxia, Scale for Assessment and Rating of Ataxia; type: in vivo, human
# [12] = after 1 year, patient with low venglustat exposure
# [13] = individual patients, baseline to Week 52
# [14] = Week 4, ~4 h post-dose, 15 mg once daily
# [15] = Week 26, ~4 h post-dose, 15 mg once daily
# [16] = Week 52, ~4 h post-dose, 15 mg once daily
# [17] = baseline to Week 52, 11 patients
smiles,measurement,setting,value
CC(C)(NC(=O)O[C@@H]1CN2CCC1CC2)c1csc(-c2ccc(F)cc2)n1 [Venglustat],glycolipid accumulation in liver and brain,[1],reduced accumulation of gluco-series glycolipids in the liver and brain
same,median survival of treated mice,[1]; increased from 45 days,60 days
same,increase in median survival,[1]; treated mice,30%
same,"time to complete TMT Trail A at Week 52, mean (SD)",adults with GD3 [2]; baseline 54.4 (47.5) s,53.5 (43.1) s
same,"time to complete Trail B minus Trail A at Week 52, mean",adults with GD3 [2]; baseline 99.3 s,61.7 s
same,"time to complete TMT Trail B at Week 52, mean (SD)",adults with GD3 [2]; baseline 153.6 (149.4),115.3 (76.8) seconds
same,patients with reduction in Trail B minus Trail A time,adults with GD3 [2]; baseline to Week 52,7 of 11
same,"time to complete TMT Trail A, mean change","adults with GD3 [2]; baseline to Week 52, 95% CI: −21.0 to 19.4",-0.8 s
same,"time to complete Trail B minus Trail A, mean change","adults with GD3 [2]; baseline to Week 52, 95% CI: −88.1 to 13.0",-37.5 s
same,"time to complete TMT Trail B, mean change","adults with GD3 [2]; baseline to Week 52, 95% CI: −104.8 to 28.1",-38.4 s
same,patients with reduction in TMT Trail B time,"adults with GD3 [2]; baseline to Week 52, marked reduction",8 of 11
same,patients with reduction in TMT Trail A time,"adults with GD3 [2]; baseline to Week 52, minor reduction",5 of 11
same,monosialodihexosylganglioside in CSF on treatment,[3],undetectable in all CSF samples
same,"ventricular volume increase, Patient 9",adults with GD3 [4]; [12],9.6%
same,"whole brain volume reduction, Patient 9",adults with GD3 [4]; [12],1.57%
same,"change in whole brain volume, Patient 9","adults with GD3 [4]; after 1 year, patient with low-to-undetectable venglustat exposure, baseline 882 951 mm^3",−13894.8 mm^3
same,"MRI whole brain volume, Percentage change",adults with GD3 [4]; [13],−0.52% and 0.38% and 0.11% and −1.57% and −0.22% and −0.23% and 0.025% and 0.48% and 0.21%
same,"regional brain volume change (mean atrophy ± SD), left cuneus","adults with GD3 [4]; vMRI Group A, Week 52",37.2 ± 46.2
same,"regional brain volume change (mean atrophy ± SD), left entorhinal","adults with GD3 [4]; vMRI Group A, Week 52",34.5 ± 32.1
same,"regional brain volume change (mean atrophy ± SD), left lingual","adults with GD3 [4]; vMRI Group A, Week 52",50.1 ± 80.0
same,"regional brain volume change (mean atrophy ± SD), left pericalcarine","adults with GD3 [4]; vMRI Group A, Week 52",18.5 ± 22.0
same,"regional brain volume change (mean atrophy ± SD), left putamen","adults with GD3 [4]; vMRI Group A, Week 52",94.7 ± 78.7
same,"regional brain volume change (mean atrophy ± SD), right accumbens area","adults with GD3 [4]; vMRI Group A, Week 52",12.9 ± 9.6
same,"regional brain volume change (mean atrophy ± SD), right amygdala","adults with GD3 [4]; vMRI Group A, Week 52",60.8 ± 74.9
same,"regional brain volume change (mean atrophy ± SD), right postcentral","adults with GD3 [4]; vMRI Group A, Week 52",91.7 ± 100.0
same,"regional brain volume change (mean atrophy ± SD), right putamen","adults with GD3 [4]; vMRI Group A, Week 52",97.8 ± 100.8
same,ventricle volume change (mean ± SD),"adults with GD3 [4]; vMRI Group A, Week 52",−438 ± 696.9
same,lumbar spine bone mineral density category,"adults with GD3 [5]; after 1 year, seven patients with data",five patients remained in the same bone density category
same,interstitial lung disease,"adults with GD3 [5]; after 1 year, seven patients with detectable disease at baseline",four improved
same,bone marrow burden scores,"adults with GD3 [5]; during 1 year of treatment, 11 patients",remained in the same severity category in 10 patients
same,"haemoglobin concentrations, platelet counts, spleen and liver volumes","adults with GD3 [5]; throughout 1 year, reference range for healthy persons",remained in this range
same,"CSF venglustat concentration, mean (SD)",[6]; [14],6.63 (2.42) ng/ml
same,"CSF venglustat concentration, Patient 9",[6]; Week 4,3.05 ng/mL
same,"CSF venglustat concentration, mean (SD)",[6]; [15],6.77 (1.96) ng/ml
same,"CSF venglustat concentration, Patient 9",[6]; Week 26,1.77 ng/mL
same,"CSF venglustat concentration, mean (SD)",[6]; [16],6.14 (3.44) ng/ml
same,"CSF venglustat concentration, Patient 9",[6]; Week 52,undetectable
same,steady state reached (CSF),"[6]; mean CSF concentrations, Patient 9 excluded, 15 mg once daily",≤ 4 Week
same,crossing of the blood–brain barrier,[6]; venglustat detectable in CSF 4 h post dose over 1 year (excluding Patient 9),crossed the blood–brain barrier
same,Vineland II domain scores over time,adults with GD3 [7],deteriorated in all domains; also recorded: All domains decreased in normative score
same,accumulation in plasma after once-daily dosing versus Day 1,"[8]; 4 h post-dose plasma concentrations, 15 mg once daily",~2 fold
same,"plasma venglustat concentration, mean (SD)","[8]; Day 1, ~4 h post-dose, 15 mg once daily",48 (17.5) ng/ml
same,"plasma venglustat concentration, mean (SD)",[8]; [14],116 (48.1) ng/ml
same,"plasma venglustat concentration, Patient 9",[8]; Week 4,102 ng/mL
same,"plasma venglustat concentration, mean (SD)",[8]; [15],120 (40.1) ng/ml
same,"plasma venglustat concentration, Patient 9",[8]; Week 26,53.3 ng/mL
same,"plasma venglustat concentration, mean (SD)",[8]; [16],114 (65.8) ng/ml
same,"plasma venglustat concentration, Patient 9",[8]; Week 52,undetectable
same,AUC(0-t),"[8]; human, plasma, po, 15 mg",851 ng·h/mL
same,Cmax,"[8]; human, plasma, po, 15 mg",58.1 ng/mL
same,Tmax,"[8]; human, plasma, po, 15 mg",2 h
same,steady state reached (plasma),"[8]; mean plasma concentrations, Patient 9 excluded, 15 mg once daily",≤ 4 Week
same,median glucosylceramide reduction in CSF,glucosylceramide; [17],81%
same,median glucosylceramide reduction in plasma,glucosylceramide; [17],78%
same,"Glucosylceramide concentration, CSF, Change",glucosylceramide; [13],−4.04 ng/ml and −4.95 ng/ml and −8.95 ng/ml and +1.64 ng/ml and −4.17 ng/ml and −4.7 ng/ml and −3.32 ng/ml and −3.53 ng/ml and −7.02 ng/ml and −13.3 ng/ml
same,"Glucosylceramide concentration, CSF, Percentage change",glucosylceramide; [13],−80.2% and −83.2% and −80.6% and +37.1% and −80.7% and −82.5% and −47.4% and −77.9% and −76.9% and −87.5% and −93%
same,"Glucosylceramide concentration, Plasma, Change",glucosylceramide; [13],−4.31 μg/ml and −5.49 μg/ml and −4.7 μg/ml and +1.14 μg/ml and −3.97 μg/ml and −2.24 μg/ml and −5.31 μg/ml and −4.19 μg/ml and −3.68 μg/ml and −6.69 μg/ml
same,"Glucosylceramide concentration, Plasma, Percentage change",glucosylceramide; [13],−82.5% and −78.4% and −71.6% and +13.7% and −78.2% and −85.9% and −45.8% and −84% and −80.3% and −77% and −85.1%
same,mean plasma glucosylceramide reduction from baseline,"plasma glucosylceramide; 15 mg once daily, Day 15, healthy volunteers",74.6%
same,safety and tolerability in healthy volunteers,plasma glucosylceramide; once-daily dosing of up to 15 mg,favourable safety and tolerability profile
same,Emax (plasma glucosylceramide reduction),plasma glucosylceramide; pharmacokinetic-pharmacodynamic modelling after repeated dosing,80%
same,treatment effect on saccadic eye movements,adults with GD3 [9],no clear evidence of a treatment effect
same,ceramide concentrations in CSF,ceramide,within reference ranges
same,inhibition of glucosylceramide formation,[10],potent and specific inhibitor
same,"total modified SARA score at Week 52, mean","adults with GD3 [11]; 11 patients, baseline mean 2.68, scale 0–32",1.55
same,"total modified SARA score, mean change from baseline","adults with GD3 [11]; Week 52, 95% CI: −2.06 to −0.21",−1.14 points
same,patients with slightly improved total modified SARA score,adults with GD3 [11]; [17],nine patients; also recorded: nine of 11
